Laboratory results from ChEMBL document CHEMBL1149289, “Synthesis and antibacterial activity of new poly-S-lysine-porphyrin conjugates” (J Med Chem, 2004).

Key:
Format in all cases: ADME, organism-based
Settings in all cases: in vivo
Staphylococcus aureus [1] = test: Drug uptake per mg of protein in Staphylococcus aureus ATCC 25923 at 0.1 uM after 10 mins
Summary of the method: (§1)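 Washed stationary-phase bacteria in PBS (10^8 to 10^9 cells/mL; OD650 ca. 0.7) incubated 10 min in the dark at room temperature with photosensitizer. Cells were then centrifuged, supernatant removed, and pellet digested in 2% aqueous SDS. Porphyrin measured by spectrofluorimetry, cell protein by modified Lowry with BSA standard; uptake expressed as nmol photosensitizer per mg cell protein.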

Staphylococcus aureus [2] = test: Drug uptake per mg of protein in methicillin-resistant Staphylococcus aureus 110 at 0.1 uM after 10 mins
Summary of the method: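 Bacterial suspensions (10^8 to 10^9 cells/mL in PBS) were incubated with porphyrin for 10 min in the dark at room temperature, then centrifuged. The pellet was digested in 2% aqueous SDS. Porphyrin was quantified by spectrofluorimetry and cell protein by modified Lowry assay (BSA standard). Uptake is given as nmol per mg cell protein.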

Escherichia coli = test: Drug uptake per mg of protein in Escherichia coli O4 at 0.1 uM after 10 mins; summary of the method: as §1

With `O=C(O)c1ccc(-c2c3nc(c(-c4ccncc4)c4ccc([nH]4)c(-c4ccncc4)c4nc(c(-c5ccncc5)c5ccc2[nH]5)C=C4)C=C3)cc1` [PORPHIRIN] the Drug uptake (Staphylococcus aureus [1]) was 1.54 nmol/mg, the Drug uptake (Staphylococcus aureus [2]) was 1.5 nmol/mg and the Drug uptake (Escherichia coli) was 1.2 nmol/mg.
